Substrate in series [1]: Nc1ncnc2c1ncn2COCCO
The settings on record: herpes simplex virus.

Substrate in series [2]: Nc1nc(O)c2c(ncn2COCCO)n1
The settings on record: herpes simplex virus.

Substrate in series [3]: Nc1ncnc2c1ncn2[C@@H]1O[C@H](CO)[C@@H](O)[C@@H]1O
The settings on record: herpes simplex virus.

Substrate in series [4]: Nc1ncnc2ncn(COCCO)c12
The settings on record: herpes simplex virus.

Substrate in series [5]: Nc1nc(O)c2c(ncn2COCCO)n1
The settings on record: Chlorocebus sabaeus; Vero.

Substrate in series [6]: Nc1nc2c(ncn2COCCO)c(=O)[nH]1
The settings on record: Chlorocebus sabaeus; Vero.

Substrate in series [7]: Nc1ncnc2ncn(CCOCP(=O)(O)O)c12
The experiment in a line: (§1) Michaelis rate constant is determined by the Lineweaver and Burk method against PRPP synthetase. The method, boiled down:
(§2)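 PRPP synthetase reaction in 10.0 mM potassium phosphate buffer (pH 8.0) with 5.0 mM MgCl₂, 2.5 mM PRPP, 0.04 unit enzyme and AMP or test nucleotide. Reactions ran linearly and were stopped with MeOH after 4 h. Diphosphate or ATP formation was analysed by anion-exchange HPLC. Inhibition was measured at different AMP concentrations plus inhibitor, with 0.002 unit enzyme, 37 °C, 15 min, ATP formation followed by HPLC.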

Substrate in series [8]: Nc1ncnc2c1ncn2[C@@H]1O[C@H](COP(=O)(O)O)[C@@H](OP(=O)(O)COCCn2cnc3ncnc(N)c32)[C@H]1O
The series is described as §1. The method, boiled down:
as §2

Substrate in series [9]: COC1=C(OC)/C(=C/COP(=O)(O)COCCn2cnc3c(N)ncnc32)OC1=O
The experiment in a line: (§3) Michaelis rate constant is determined by the Lineweaver and Burk method against adenosine deaminase. The essentials: (§4)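 Reaction velocity measured as µmol/min per mg enzyme across substrate concentrations.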

Substrate in series [10]: COC1=C(OC)/C(=C/COP(=O)(O)OC[C@H]2O[C@@H](n3cnc4c(N)ncnc43)[C@H](O)[C@@H]2OP(=O)(O)COCCn2cnc3ncnc(N)c32)OC1=O
The description is as §3. The method, boiled down: as §4

Substrate in series [11]: Nc1ncnc2ncn(CCOCP(=O)(O)O)c12
The description is as §3. The method, boiled down: as §4

Substrate in series [12]: Nc1ncnc2c1ncn2[C@@H]1O[C@H](COP(=O)(O)O)[C@@H](OP(=O)(O)COCCn2cnc3ncnc(N)c32)[C@H]1O
The series is described as §3. The essentials:
as §4

Substrate in series [13]: Nc1ncnc2ncn(COCCO)c12
Described as §3. The method, boiled down:
as §4

B1: Thymidine kinase, cytosolic (Homo sapiens), P04183 (protein)
chain: MSCINLPTVLPGSPSKTRGQIQVILGPMFSGKSTELMRRVRRFQIAQYKCLVIKYAKDTRYSSSFCTHDRNTMEALPACLLRDVAQEALGVAVIGIDEGQFFPDIVEFCEAMANAGKTVIVAALDGTFQRKPFGAILNLVPLAESVVKLTAVCMECFREAAYTKRLGTEKEVEVIGGADKYHSVCRLCYFKKASGQPAGPDNKENCPVPGKPGEAVAARKLFAPQQILQCSPAN
For B1, the Km (commonly the substrate concentration at which the rate is half of its maximum) in series [1] turned out to be 2 µM; in series [2], 12.8 µM; in series [3], 1.5 µM; in series [4], 30 µM; in series [5], 18.3 µM; in series [6], 2.2 µM.

B2: Phosphoribosyl pyrophosphate synthase-associated protein 2 (Homo sapiens), O60256 (protein)
chain: MFCVTPPELETKMNITKGGLVLFSANSNSSCMELSKKIAERLGVEMGKVQVYQEPNRETRVQIQESVRGKDVFIIQTVSKDVNTTIMELLIMVYACKTSCAKSIIGVIPYFPYSKQCKMRKRGSIVSKLLASMMCKAGLTHLITMDLHQKEIQGFFNIPVDNLRASPFLLQYIQEEIPDYRNAVIVAKSPASAKRAQSFAERLRLGIAVIHGEAQDAESDLVDGRHSPPMVRSVAAIHPSLEIPMLIPKEKPPITVVGDVGGRIAIIVDDIIDDVDSFLAAAETLKERGAYKIFVMATHGLLSSDAPRRIEESAIDEVVVTNTIPHEVQKLQCPKIKTVDISMILSEAIRRIHNGESMSYLFRNIGLDD
B2: the Km in [7] amounted to 4800 µM; in series [8], 570 µM.

B3: Adenosine deaminase (Bos taurus), P56658 (protein)
chain: MAQTPAFNKPKVELHVHLDGAIKPETILYYGRKRGIALPADTPEELQNIIGMDKPLSLPEFLAKFDYYMPAIAGCREAVKRIAYEFVEMKAKDGVVYVEVRYSPHLLANSKVEPIPWNQAEGDLTPDEVVSLVNQGLQEGERDFGVKVRSILCCMRHQPSWSSEVVELCKKYREQTVVAIDLAGDETIEGSSLFPGHVKAYAEAVKSGVHRTVHAGEVGSANVVKEAVDTLKTERLGHGYHTLEDATLYNRLRQENMHFEVCPWSSYLTGAWKPDTEHPVVRFKNDQVNYSLNTDDPLIFKSTLDTDYQMTKNEMGFTEEEFKRLNINAAKSSFLPEDEKKELLDLLYKAYGMPSPASAEQCL
With B3, the Km was above 800 µM in series [9]; 640 µM in series [10]; above 800 µM in series [11]; 160 µM in [12]; 200 µM in series [13].

These data come from ChEMBL document CHEMBL1134666, “Design, synthesis, and biological evaluation of novel nucleoside and nucleotide analogues as agents against DNA viruses and/or retroviruses” (J Med Chem, 2001).
